This is an account of results in ChEMBL document CHEMBL1143563, “Enantiospecificity of glutamate carboxypeptidase II inhibition” (J Med Chem, 2005).

The species entered for one assay is Rattus norvegicus. The experiment in a line: Neuroprotective effect against ischemic injury with median effective concentration in rat. The format is functional. The gist of the method:
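Cerebral ischemia was simulated in a cell culture model by exposing rat cortical cultures to potassium cyanide and 2-deoxyglucose. Neuroprotection against this injury was reported as a median effective concentration.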

Assay [1] in a line: In vitro inhibition of N-acetyl-L-aspartyl-[3H]L-glutamate binding to Glutamate carboxypeptidase II. The gist of the method:
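Purified recombinant GCP II was incubated with radiolabelled substrate N-acetyl-L-aspartyl-[3H]-L-glutamate, and inhibition was reported as IC50. Values are mean ± SD of at least triplicate experiments; where only two experiments were run, the value is the mean of the duplicates.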

SMILES strings stand for the structures.

Usually EC50 stands for the concentration needed to bring the measured effect to its halfway point. The compound `O=C(O)CC[C@H](CP(=O)(O)O)C(=O)O` showed a 50% effective concentration (EC50) in the assay filed under Rattus norvegicus of 0.0002 µM.
Broadly, the IC50 is the concentration at which inhibition is half-maximal. A low value points to greater potency. `O=C(O)CC[C@@H](CP(=O)(O)Cc1c(F)c(F)c(F)c(F)c1F)C(=O)O` returned a 50% effective concentration (EC50) in the assay filed under Rattus norvegicus of 0.41 µM. In assay [1], this compound showed a concentration for half-maximal inhibition (IC50) of 1.4 µM.
In the assay filed under Rattus norvegicus, `O=C(O)CC[C@@H](CP(=O)(O)O)C(=O)O` registered an EC50 of 0.07 µM.
On to `O=C(O)CC[C@H](CP(=O)(O)Cc1c(F)c(F)c(F)c(F)c1F)C(=O)O`, for which a half-maximal response in the assay filed under Rattus norvegicus (EC50) required 0.0041 µM. The compound also yielded an IC50 in assay [1] of 0.034 µM.
Take `O=C(O)CCC(CP(=O)(O)O)C(=O)O` (centres undefined): the concentration for a half-maximal effect (EC50) in the assay listed under Rattus norvegicus is 0.0012 µM.
On the same count and under the same terms, then `O=C(O)CCC(CCCS)C(=O)O` (racemic), with 0.013 µM; and `O=C(O)CCC(CP(=O)(O)Cc1c(F)c(F)c(F)c(F)c1F)C(=O)O` (racemic), with 0.0095 µM.
